Here are results for 14 compounds from ChEMBL document CHEMBL3352023, “C-terminal residue optimization and fragment merging: discovery of a potent Peptide-hybrid inhibitor of dengue protease” (ACS Med Chem Lett, 2014).

pIC50: −log10 of the molar value. The source made the active and inactive calls. The rule behind the calls is not given here. Peptide text beside a SMILES is read from it. * marks the point of attachment. Bz = O=C(c1ccccc1)*

What is called inhibition is the change of the read-out against control, counted positive when it falls. What is called pIC50 is −log10 of the IC50, conventionally taken in molar units. Read a low pIC50 as a high IC50.

Test [1] concerns the target Genome polyprotein (dengue virus type 2) (UniProt P12823). The experiment in a line: Inhibition of Dengue virus serotype 2 NS2B-NS3 protease at 50 uM by homogeneous fluorimetric assay.
The target of test [2] is Genome polyprotein (dengue virus type 2, UniProt P12823). The experiment in a line: Inhibition of Dengue virus serotype 2 NS2B-NS3 protease by homogeneous fluorimetric assay.
Test [3] has as its target Genome polyprotein (West Nile virus) (UniProt P06935). Put plainly: Inhibition of West Nile virus […] NS2B-NS3 protease at 50 uM by homogeneous fluorimetric assay. The method in brief:
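WNV NS2B-NS3 protease percent inhibition, homogeneous fluorimetric assay: enzyme 150 nM, inhibitor 50 μM, substrate 50 μM (Km = 212 μM); triplicate, SD below 10%.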

For test [4], the target named is Prothrombin (Homo sapiens) (UniProt P00734). Put plainly: Inhibition of thrombin (unknown origin) at 25 uM by homogeneous fluorimetric assay.

Genome polyprotein (West Nile virus), sequence (P06935 whole entry): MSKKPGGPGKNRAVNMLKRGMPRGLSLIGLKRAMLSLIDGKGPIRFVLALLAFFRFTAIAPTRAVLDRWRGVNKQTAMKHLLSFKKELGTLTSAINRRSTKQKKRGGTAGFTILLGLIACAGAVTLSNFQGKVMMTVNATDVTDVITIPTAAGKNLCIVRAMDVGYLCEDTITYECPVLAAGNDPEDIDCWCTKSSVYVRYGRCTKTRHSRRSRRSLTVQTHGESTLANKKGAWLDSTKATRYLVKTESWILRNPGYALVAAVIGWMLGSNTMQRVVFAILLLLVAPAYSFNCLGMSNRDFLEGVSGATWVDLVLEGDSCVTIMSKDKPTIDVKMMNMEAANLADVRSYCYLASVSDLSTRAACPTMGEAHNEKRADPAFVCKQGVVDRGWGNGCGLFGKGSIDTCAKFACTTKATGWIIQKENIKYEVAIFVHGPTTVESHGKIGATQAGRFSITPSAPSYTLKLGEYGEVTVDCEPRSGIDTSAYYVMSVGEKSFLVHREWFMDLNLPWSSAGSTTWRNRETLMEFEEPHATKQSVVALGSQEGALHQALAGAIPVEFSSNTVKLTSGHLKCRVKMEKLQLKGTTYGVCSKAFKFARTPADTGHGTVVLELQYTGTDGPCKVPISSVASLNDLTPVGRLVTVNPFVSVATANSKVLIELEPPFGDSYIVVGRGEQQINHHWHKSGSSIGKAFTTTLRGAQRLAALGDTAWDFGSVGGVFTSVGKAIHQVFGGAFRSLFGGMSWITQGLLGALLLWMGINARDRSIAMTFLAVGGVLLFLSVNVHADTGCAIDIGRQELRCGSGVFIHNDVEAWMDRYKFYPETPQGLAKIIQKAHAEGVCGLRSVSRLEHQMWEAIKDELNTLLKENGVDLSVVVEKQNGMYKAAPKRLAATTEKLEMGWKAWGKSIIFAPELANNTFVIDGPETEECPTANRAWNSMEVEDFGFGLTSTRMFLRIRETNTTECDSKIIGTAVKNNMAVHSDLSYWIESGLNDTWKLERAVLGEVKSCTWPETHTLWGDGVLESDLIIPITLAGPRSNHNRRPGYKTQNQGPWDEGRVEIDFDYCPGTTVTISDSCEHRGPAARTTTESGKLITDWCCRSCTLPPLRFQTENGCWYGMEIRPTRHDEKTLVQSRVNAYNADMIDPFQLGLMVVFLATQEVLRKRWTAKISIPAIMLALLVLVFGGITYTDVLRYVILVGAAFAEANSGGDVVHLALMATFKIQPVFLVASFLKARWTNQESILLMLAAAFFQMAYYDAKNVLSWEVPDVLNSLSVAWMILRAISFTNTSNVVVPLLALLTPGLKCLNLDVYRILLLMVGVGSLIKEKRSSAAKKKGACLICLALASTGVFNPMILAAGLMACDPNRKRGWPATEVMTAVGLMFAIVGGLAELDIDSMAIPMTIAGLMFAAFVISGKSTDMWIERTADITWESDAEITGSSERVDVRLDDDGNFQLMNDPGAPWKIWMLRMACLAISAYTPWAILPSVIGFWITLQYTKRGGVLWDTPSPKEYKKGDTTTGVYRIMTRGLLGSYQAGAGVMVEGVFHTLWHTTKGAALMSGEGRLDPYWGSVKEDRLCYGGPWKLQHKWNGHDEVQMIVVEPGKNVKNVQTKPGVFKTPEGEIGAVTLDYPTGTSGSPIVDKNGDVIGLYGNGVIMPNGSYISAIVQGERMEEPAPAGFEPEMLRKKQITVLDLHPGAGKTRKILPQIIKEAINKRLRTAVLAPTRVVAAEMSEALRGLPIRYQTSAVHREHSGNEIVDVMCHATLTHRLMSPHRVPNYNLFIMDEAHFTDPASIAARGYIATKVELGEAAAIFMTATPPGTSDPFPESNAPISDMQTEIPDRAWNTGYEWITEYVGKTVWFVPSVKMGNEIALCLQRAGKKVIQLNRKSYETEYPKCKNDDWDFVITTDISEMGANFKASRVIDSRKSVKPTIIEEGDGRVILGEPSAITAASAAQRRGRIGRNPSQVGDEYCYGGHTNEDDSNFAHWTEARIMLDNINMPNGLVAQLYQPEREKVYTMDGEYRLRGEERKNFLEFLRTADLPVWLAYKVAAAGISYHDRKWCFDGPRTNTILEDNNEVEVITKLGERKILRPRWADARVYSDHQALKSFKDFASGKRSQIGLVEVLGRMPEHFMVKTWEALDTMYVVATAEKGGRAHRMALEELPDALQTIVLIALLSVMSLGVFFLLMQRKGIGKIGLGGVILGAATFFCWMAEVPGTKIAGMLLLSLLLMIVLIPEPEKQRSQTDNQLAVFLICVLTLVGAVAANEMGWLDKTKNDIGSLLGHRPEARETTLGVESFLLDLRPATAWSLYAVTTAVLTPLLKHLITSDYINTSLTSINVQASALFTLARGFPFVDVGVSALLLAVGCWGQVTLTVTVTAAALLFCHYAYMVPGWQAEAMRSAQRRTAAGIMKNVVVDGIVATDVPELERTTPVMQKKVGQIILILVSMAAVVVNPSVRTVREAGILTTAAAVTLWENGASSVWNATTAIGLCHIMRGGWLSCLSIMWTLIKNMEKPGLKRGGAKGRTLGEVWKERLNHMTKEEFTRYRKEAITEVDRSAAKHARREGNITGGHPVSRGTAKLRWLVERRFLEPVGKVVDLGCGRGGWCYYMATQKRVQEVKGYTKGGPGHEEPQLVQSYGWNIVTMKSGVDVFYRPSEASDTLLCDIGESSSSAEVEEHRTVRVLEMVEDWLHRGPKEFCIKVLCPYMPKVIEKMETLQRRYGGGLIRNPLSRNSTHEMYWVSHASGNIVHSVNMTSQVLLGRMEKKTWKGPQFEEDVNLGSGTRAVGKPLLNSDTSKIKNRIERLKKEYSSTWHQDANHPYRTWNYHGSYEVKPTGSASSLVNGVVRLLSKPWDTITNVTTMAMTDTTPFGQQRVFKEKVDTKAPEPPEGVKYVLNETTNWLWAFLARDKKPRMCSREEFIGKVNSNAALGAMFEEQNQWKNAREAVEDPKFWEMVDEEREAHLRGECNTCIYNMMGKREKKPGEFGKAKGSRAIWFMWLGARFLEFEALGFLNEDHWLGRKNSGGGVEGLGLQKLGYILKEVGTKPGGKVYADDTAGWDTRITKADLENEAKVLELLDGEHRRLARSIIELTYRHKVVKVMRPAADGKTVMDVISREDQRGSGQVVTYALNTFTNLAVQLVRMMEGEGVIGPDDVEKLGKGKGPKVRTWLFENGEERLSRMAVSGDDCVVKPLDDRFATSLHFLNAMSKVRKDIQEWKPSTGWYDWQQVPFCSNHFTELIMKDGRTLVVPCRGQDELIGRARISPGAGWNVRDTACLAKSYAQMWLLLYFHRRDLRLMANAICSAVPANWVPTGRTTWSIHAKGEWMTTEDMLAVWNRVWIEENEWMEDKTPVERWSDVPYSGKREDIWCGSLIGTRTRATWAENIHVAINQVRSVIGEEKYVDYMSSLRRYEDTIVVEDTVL

As to `CCCC[C@H](NC(=O)[C@H](CCCCN)NC(=O)[C@H](CCCNC(=N)N)NC(=O)c1ccccc1)C(N)=O`, the results for the inhibition in test [1] and in test [3] were 68.1% and 7.7%, respectively. In test [2], this compound had a pIC50 of 4.88.

Take `CCCC[C@H](NC(=O)[C@H](CCCCN)NC(=O)[C@H](CCCNC(=N)N)NC(=O)c1ccc(/C=C(\C#N)C(=O)NC2CC2)cc1)C(N)=O`: the results for the inhibition in test [1] and in test [3] were 88.5% and 28%, respectively. In addition, the pIC50 in test [2] was 5.28.

For the compound `CCCC[C@H](NC(=O)[C@H](CCCCN)NC(=O)[C@H](CCCNC(=N)N)NC(=O)c1ccc(/C=C2\SC(=O)N(C3CCCC3)C2=O)cc1)C(N)=O`, the inhibition in test [1] worked out at 98.2%; in test [3], 51.8%. The compound also had a pIC50 in test [2] of 5.60.

Take `CCCC[C@@H](NC(=O)[C@H](CCCCN)NC(=O)[C@H](CCCNC(=N)N)NC(=O)c1ccccc1)C(N)=O`: the inhibition in test [1] was found to be 72.7%; in test [3], 16.1%; in test [4], 4.9%. This compound also gave a pIC50 in test [2] of 4.85.

On to `N#C/C(=C\c1ccc(C(=O)N[C@@H](CCCNC(=N)N)C(=O)N[C@@H](CCCCN)C(=O)NC(C(N)=O)c2ccccc2)cc1)C(=O)NC1CC1` (stereo partly drawn), for which the inhibition in test [1] turned out to be 98.6%; in test [3] it was 90.2%; in test [4], 5.6%. This compound also had a pIC50 in test [2] of 5.89.

For `N#C/C(=C\c1ccc(C(=O)N[C@@H](CCCNC(=N)N)C(=O)N[C@@H](CCCCN)C(=O)N2Cc3ccccc3CC2C(N)=O)cc1)C(=O)NC1CC1` (stereo partly drawn), the values for the inhibition in test [1] and in test [3] were 59.2% and 38.3%, respectively. Besides, in test [2], the pIC50 was 4.60. Further, in test [4], the inhibition result is “inactive”.

In the case of `N=C(N)NCCC[C@H](NC(=O)c1ccc(/C=C2\SC(=O)N(C3CCCC3)C2=O)cc1)C(=O)N[C@@H](CCCCN)C(=O)N1Cc2ccccc2CC1C(N)=O` (stereo partly drawn), the values for the inhibition in test [1], in test [3] and in test [4] were 85.7%, 49.4% and 7.6%, respectively. In test [2], this compound showed a negative-log IC50 (pIC50) of 4.98.

Take `CC(C)(C)[C@H](NC(=O)[C@H](CCCCN)NC(=O)[C@H](CCCNC(=N)N)NC(=O)c1ccc(/C=C(\C#N)C(=O)NC2CC2)cc1)C(N)=O`: the figures for the inhibition in test [1], in test [3] and in test [4] were 32.5%, 26.7% and 5%, respectively. In addition, in test [2], the pIC50 is 4.24.

As to `CC(C)(C)[C@H](NC(=O)[C@H](CCCCN)NC(=O)[C@H](CCCNC(=N)N)NC(=O)c1ccc(/C=C2\SC(=O)N(C3CCCC3)C2=O)cc1)C(N)=O`, the inhibition in test [1] turned out to be 60.6%; in test [3] it was 28%; in test [4] it was 10.2%. In test [2], the pIC50 is 4.53.

For the compound `C[C@H](NC(=O)[C@H](CCCCN)NC(=O)[C@H](CCCNC(=N)N)NC(=O)c1ccccc1)C(N)=O` (Bz-Arg-Lys-Ala-NH2), the inhibition worked out at 46.6% in test [1], 26% in test [3] and 7.2% in test [4]. This compound had a pIC50 in test [2] of 4.45.

For the compound `N=C(N)NCCC[C@H](NC(=O)c1ccccc1)C(=O)N[C@@H](CCCCN)C(=O)NCC(N)=O` (Bz-Arg-Lys-Gly-NH2), the inhibition stood at 70.4% in test [1], 44.6% in test [3] and 3.5% in test [4]. The compound also showed a pIC50 in test [2] of 4.68.

As for `CC[C@H](C)[C@H](NC(=O)[C@H](CCCCN)NC(=O)[C@H](CCCNC(=N)N)NC(=O)c1ccccc1)C(N)=O` (Bz-Arg-Lys-Ile-NH2), the inhibition was found to be 56.6% in test [1], 14.9% in test [3] and 4.6% in test [4]. In addition, the pIC50 in test [2] is 4.55.

As to `CC(C)C[C@H](NC(=O)[C@H](CCCCN)NC(=O)[C@H](CCCNC(=N)N)NC(=O)c1ccccc1)C(N)=O` (Bz-Arg-Lys-Leu-NH2), the inhibition in test [1] is 63.2%; in test [3], 18.4%; in test [4], 5.9%. In test [2], this compound had a pIC50 of 4.64.

`CSCC[C@H](NC(=O)[C@H](CCCCN)NC(=O)[C@H](CCCNC(=N)N)NC(=O)c1ccccc1)C(N)=O` (Bz-Arg-Lys-Met-NH2): the inhibition in test [1] came out at 45%; in test [3], 11.8%; in test [4], 6.2%. The pIC50 in test [2] is 4.32.
